Bioassay records from PubChem.
PP1 inh: blocks human PP1-alpha phosphatase, a PP5 counter-screen; 320,000 tested, 0.9% active; purified PP1alpha, OMFP fluorescence; P62136; inhibition, % at 6.7 µM; AID 2235;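 active = inhibition above the mean inhibition of all tested compounds plus 3 SD, computed separately for each screening campaign, cut at about 15% in these data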
Target sequence (P62136 whole entry, looked up): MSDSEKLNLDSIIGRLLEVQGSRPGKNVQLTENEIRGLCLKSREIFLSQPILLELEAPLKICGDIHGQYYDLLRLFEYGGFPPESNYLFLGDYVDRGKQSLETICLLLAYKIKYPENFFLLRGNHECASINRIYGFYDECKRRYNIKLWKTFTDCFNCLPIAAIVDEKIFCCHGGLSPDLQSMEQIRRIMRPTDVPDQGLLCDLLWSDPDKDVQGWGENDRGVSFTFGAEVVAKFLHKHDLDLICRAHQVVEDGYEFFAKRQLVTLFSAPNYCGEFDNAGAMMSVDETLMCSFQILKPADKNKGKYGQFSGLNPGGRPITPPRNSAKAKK
NadD inh: NadD (S. aureus) enzyme inhibition; 360,000 tested, 0.78% active; purified NadD enzyme, colorimetric absorbance read-out; AID 602399; inhibition, % at 20 µM; in the data active = inhibition above about 26%
PP5 primary: blocks human protein phosphatase 5 activity; P53041; purified PP5c, OMFP substrate fluorescence; inhibition, % at 6.7 µM; 320,000 tested, 0.18% active; AID 1987;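 active = inhibition above the campaign's mean inhibition across all tested compounds plus 3 SD, cut at about 9.5% in these data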;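 note: 0% = DMSO only and 100% = 100 µM cantharidin control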
HCV core dimer: HCV core protein dimerization inhibition; TR-FRET GST/Flag-core106 dimerization, 1536-well; 300,000 tested, 0.33% active; AID 1899; inhibition, % at 5 µM;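 active = inhibition above the mean of all tested compounds plus 3 SD, set per screening campaign, cut at about 45% in these data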
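Assay system: tagged HCV core106 pair (GST and Flag); medium: KF-containing HEPES buffer, pH 7.45, DTT, CHAPS, BSA; also added: Eu donor and XL665 acceptor anti-tag antibodies; dosing: 5 µM single dose; timing: compound-protein-antibody incubation 4 h at 22.5 °C; signal: TR-FRET 671 and 617 nm emission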
Fh CTSL1 inh: cathepsin L1 inhibition, PFM18AAP counter-screen; 300,000 tested, 0.49% active; inhibition, % at 5.96 µM; recombinant F. hepatica cathepsin L1, Z-Leu-Arg-MCA fluorescence;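 active = inhibition above the mean of all tested compounds plus 3 SD, set per screening campaign, cut at about 17% in these data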;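 note: 0% = plate median of test compound wells and 100% = 1 µM Z-Phe-Ala-diazomethylketone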
Myeloid diff 2: compounds promoting myeloid differentiation; calls only at 10 µM; ER-HoxA9 myeloid progenitors, lysozyme-GFP differentiation, flow cytometry; 360,000 tested, 1% active;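 active = normalized GFP-positive differentiation at or above the plate's own cutoff, the solvent-only control mean plus 3 SD; inconclusive = no clear call, values can overlap the other calls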;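 note: cells exposed to compound for four days before flow analysis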
PP5 conf: confirmation of human PP5 phosphatase inhibitors. shares compounds with PP5 primary. Purified PP5, fluorogenic phosphatase substrate, fluorescence. inhibition, % at 6.7 µM. 460 tested, 22% active; in the data active = inhibition above about 9.5%
PP1 counter 3x: inhibits human PP1 phosphatase in PP5 counter-screen; shares compounds with PP5 primary; PP1 enzyme, fluorescent phosphatase substrate; inhibition, % at 6.7 µM; 460 tested, 4% active; AID 2355; in the data active = inhibition above about 16%
* = called active by the depositor; i = inactive; ? = inconclusive; . = no result shown. Rows were chosen to be rich in hits. Some 3.1% of all compounds tested hit in one or more screens of this group.

SMILES | PP1 inh | NadD inh | PP5 primary | HCV core dimer | Fh CTSL1 inh | Myeloid diff 2 | PP5 conf | PP1 counter 3x
Cc1ccc2ccc(C(Nc3ccccn3)c3ccccc3)c(O)c2n1 (stereo not given) | 10 | -3 | 4 | 1 | -4 | i | . | .
CN1OC[C@@H]2CN(Cc3cc(Cl)cc(Cl)c3)[C@H](c3cccc(-c4ccccc4)c3)C[C@@H]21 | . | 11 | . | . | . | i | . | .
Cc1c(NC(=S)N/N=C/c2cc([N+](=O)[O-])ccc2O)c(=O)n(-c2ccccc2)n1C | 3 | 7 | 12* | -5 | 1 | i | -7 | -3
COc1ccccc1C(=O)NC(=O)COC(=O)c1ncc(Cl)c(Cl)c1Cl | -3 | 1 | 3 | 0 | -2 | i | . | .
CC(=O)c1ccc(NC2=C(N3CCOCC3)C(=O)c3ccccc3C2=O)cc1 | 4 | -1 | 10* | -8 | 35* | i | 16* | 0
COC(=O)CCC(=O)OC1(C)C(=O)C=C2C=C(C3CC3)N(CC3CC3)C=C2C1=O (stereo not given) | 0 | 0 | 12* | -2 | -4 | i | 37* | 14
O=c1oc2ccc(Cl)cc2nc1/C=C(\O)c1cccs1 | 1 | -2 | 12* | 0 | 3 | i | -4 | -3
O=C(COc1cccc2ccccc12)Nc1nc2ccccc2[nH]1 | 0 | -2 | 10* | -3 | -5 | i | 5 | 3
CCOCCCn1c(SCC(=O)NC2CCCCC2)nc2ccccc2c1=O | . | 0 | . | . | . | i | . | .
CC1(C)CC(NCc2ccccc2)=CC(=S)N1 | . | 8 | . | . | . | i | . | .
O=C(COc1ccccc1Cl)NCCCNC(=O)c1ccncc1 | 1 | -2 | 3 | -4 | -4 | i | . | .
Cc1ccc(Sc2ncccc2C(=O)NCc2cc([N+](=O)[O-])ccc2O)cc1C | . | 5 | . | . | . | i | . | .
Cc1cc(OCC(=O)c2ccc(Br)cc2)ccc1N1C(=O)CCC1=O | -2 | -1 | 13* | 2 | -4 | i | -6 | -3
CCOc1ccc(NC(=O)Nc2ccc3nsnc3c2)cc1 | -3 | -8 | 3 | -3 | 4 | i | . | .
O=C(NCC1CCCO1)c1cc2c([nH]c3ccccc32)c(-c2cccc(Cl)c2)n1 (stereo not given) | 11 | 2 | 11* | 4 | 0 | ? | 3 | 6
Cc1onc(-c2ccccc2Cl)c1C(=O)N1C=CC(C(F)(F)F)=NCC1 | -2 | -4 | 4 | -2 | -2 | i | . | .
Cc1cccc(NC(=O)c2nc[nH]c2C(=O)N[C@@H](CCCCNC(=O)OC(C)(C)C)C(=O)OC(C)(C)C)c1 | 3 | 7 | 11* | 11 | 10 | i | 5 | 6
Cc1ccc(-c2cc(C(=O)NCc3cccs3)no2)cc1 | -4 | -4 | 9.9* | 3 | -1 | i | -3 | -4
COc1cccc(CN(C)CC(=O)NCc2ccc(F)cc2)c1OC | -9 | -6 | 12* | 2 | 0 | i | -7 | -5
COc1ccc(NC(=O)Nc2ccccc2SC)cc1 | -2 | -5 | 4 | -15 | 7 | i | . | .
Cc1ccccc1NC(=O)Nc1ccccc1C(=O)NCc1ccccc1 | 0 | -3 | 17* | 1 | -2 | i | -3 | -2
O=C(NCc1cc(Cl)cc(Cl)c1)c1ccc2nc([C@H]3C[C@H](O)[C@@H](CO)O3)[nH]c2c1 | . | 0 | . | . | . | i | . | .
COC(=O)C1(C)NC(c2ccc(O)cc2)C2C(=O)N(c3ccc(F)cc3)C(=O)C21 (stereo not given) | -4 | -6 | 10* | 7 | -4 | i | -7 | -6
CC(C)Sc1nsc2nc(=O)c(/C=C3\C=Nc4ccccc43)c(N)n12 | -4 | 1 | 14* | 1 | 5 | i | 0 | 1
COc1ccc2occ(C(=O)c3coc4ccc(O)c(CN(C)C)c34)c2c1 | 1 | -5 | 11* | -2 | 1 | i | -2 | -2
SMILES | PP1 inh | NadD inh | PP5 primary | HCV core dimer | Fh CTSL1 inh | Myeloid diff 2 | PP5 conf | PP1 counter 3x
CC1(C(=O)Nc2ccc3c(c2)OCCO3)CC1(Cl)Cl (stereo not given) | -3 | -5 | 19* | -7 | 4 | i | -5 | -4
C[C@H](NC(=O)c1nc[nH]c1C(=O)N[C@@H](CCCCNC(=O)OC(C)(C)C)C(=O)OC(C)(C)C)C(=O)OC(C)(C)C | 8 | 10 | 9.6* | 4 | 8 | i | 5 | 6
CC(=O)C1=C(C)OC2(O)c3ccccc3C(=O)C12O (stereo not given) | 9 | -3 | 14* | -24 | 51* | i | 35* | 3
COC(=O)CCCn1cc(CN2CC(N3CCN(C)CC3)CS2(=O)=O)nn1 (stereo not given) | . | -1 | . | . | . | i | . | .
Cc1cc(OCC(=O)OCC(=O)N(C)c2c(N)n(Cc3ccccc3)c(=O)[nH]c2=O)ccc1Cl | -3 | 1 | 1 | -3 | -11 | i | . | .
COc1ccc(NC(=S)Nc2ccc3nsnc3c2)cc1 | 3 | -1 | 12* | -68 | 99* | i | 47* | 0
O=C1CCCN1C(=O)CSc1nnnn1-c1ccccc1 | 0 | -1 | 0 | . | . | i | . | .
CCOC(=O)N1CCC(NC(=O)C(CC(C)C)NC(=O)C2CCCCC2)CC1 (stereo not given) | 1 | -1 | -1 | -6 | 3 | i | . | .
CCOC(=O)N1CCN(C(C(=O)NC2CCCC2)c2ccco2)CC1 (stereo not given) | . | . | . | . | . | i | . | .
O=C(Nc1ccc(C(=O)O)cc1)/C(=C\c1ccco1)NC(=O)c1ccco1 | -10 | -6 | -9 | -13 | 8 | i | . | .
O=C(c1ccc([N+](=O)[O-])cc1)N1CCN(c2ncc(Br)cn2)CC1 | -4 | -5 | 11* | 0 | -1 | i | -4 | -3
Cc1cccc(C(=O)N2CCc3cc(-c4nc(NC(=O)Cn5nnc6ccccc6c5=O)sc4C)ccc32)c1 | 7 | . | -1 | 52* | -1 | . | . | .
C=CCc1c(C)nc(SC)nc1Nc1ccc(C(=O)O)cc1 | -2 | -2 | 11* | 0 | 1 | i | -5 | -4
